Measurements gathered from unrelated publications.
Target: Mitogen-activated protein kinase kinase kinase 10 (MAP3K10, Homo sapiens, UniProt Q02779)

SMILES | test | setting | remaining binding [%]
O=C(c1ccc(Nc2ncc(Cl)c(-c3ccc(Cl)s3)n2)cc1)N1CCC(N2CCCC2)CC1 | binding, competition with immobilised ligand | 1 µM | 0
N[C@@H]1CCN(c2nccc(-c3cnn4ncccc34)n2)C1 | binding | 1 µM | 100
COc1ncc2cc3ccccc3nc2c1C#N | cell-free assay, competition with immobilised ligand | 5 µM | 79
CN(C)c1ncc(F)c(-c2cnn3ncccc23)n1 | binding | 1 µM | 100
O=c1nc(-c2ccccn2)sc2ccccc12 | binding, competition with immobilised ligand | 1 µM | 100
O=C(c1ccc(Nc2nccc(-c3cc4ccccc4s3)n2)cc1)N1CCC(N2CCCC2)CC1 | binding, competition with immobilised ligand | 1 µM | 21
CN(C)c1nccc(-c2cnc3ncccn23)n1 | binding | 1 µM | 72
O=C(Nc1c[nH]nc1C(=O)NC1CCNCC1)c1cc(F)cc(F)c1 | binding, competition with immobilised ligand | 1 µM | 100
CC(=O)N1CCC(c2ccc(C(=O)NC(=N)N)cc2C(F)(F)F)CC1 | cell-free assay, competition with immobilised ligand | 1 µM | 95
CCN1CCN(Cc2ccc(C(=O)Nc3ccc(C)c(Oc4ccc5c(c4)CC(=O)N5)c3)cc2C(F)(F)F)CC1 | binding, competition with immobilised ligand | 1 µM | 100
O=C(c1ccc(Nc2ncc(Cl)c(-c3cc4ccccc4s3)n2)cc1)N1CCC(N2CCCC2)CC1 | binding, competition with immobilised ligand | 1 µM | 3.5
C=CC(=O)N1CCC(C(=O)NCC(=O)N2CCN(c3nc(-c4cnc(N)nc4C(F)F)nc(N4CCOCC4)n3)CC2)CC1 | binding, competition with immobilised ligand | 1 µM | 99
COc1cnc(Nc2cccc(S(N)(=O)=O)c2)nc1N1CCN(c2ccccc2)CC1 | binding, competition with immobilised ligand | 1 µM | 89
Cc1c(NC(=O)c2cc(C(N)=O)nc3cc(F)ccc23)c(C(F)(F)F)nn1Cc1ccc(C#N)cc1 | cell-free assay, competition with immobilised ligand | 1 µM | 92
Cc1cnn2ncc(-c3ccnc(N(C)C)n3)c2c1 | binding | 1 µM | 100
CN(C(=O)c1ccccc1)c1cc(N(C)c2ccc3c(c2)CCc2ccc(C(=O)NCCN4CCOCC4)cc2C3=O)ccc1F | cell-free assay, competition with immobilised ligand | 1 µM | 75
Nc1ncc2c(n1)-c1c([nH]c3ccc(C#CC4CC4)cc13)CCCC2 | binding, competition with immobilised ligand | 1 µM | 91
COc1ccc2c(c1)O[C@H](c1ccc(OC)c(OC)c1)C[C@@H]2NC(=O)C1(c2ccc3c(c2)OC(F)(F)O3)CC1 | cell-free assay, competition with immobilised ligand | 1 µM | 97
CN(CCCC(F)(F)F)c1nccc(-c2cnn3ncccc23)n1 | binding | 1 µM | 0
Cc1cc(-n2nc(Cc3cc(F)cc(C(F)(F)F)c3)nc2C)ccc1C(N)=O | cell-free assay, competition with immobilised ligand | 1 µM | 95
c1cnn2ncc(-c3ccnc(N4CCC45COC5)n3)c2c1 | binding | 1 µM | 100
